Active and inactive are the calls of the source. The calls are words filed in the database; no cut-off is given here.
What was measured:
Mus musculus [1] = assay: Analgesic activity was determined by tail flick assay after subcutaneous administration in mice; assay type: functional; details: sc
Method in brief: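 Tail-flick method; compound given subcutaneously in normal saline. Potency derived by probit analysis, reported with 95% confidence limits.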

Mus musculus [2] = assay: Analgesic activity was determined by writhing test after subcutaneous administration in mice; assay type: functional; details: sc
Method in brief: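 Phenylquinone-induced writhing; compound given subcutaneously in distilled water. Potency derived by probit analysis, reported with 95% confidence limits.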

Mus musculus [3] = assay: Analgesic activity was determined by tail flick assay after subcutaneous administration in mice; Inactive; assay type: functional, organism-based

SMILES	ED50 (Mus musculus [1])	ED50 (Mus musculus [2])	ED50 (Mus musculus [3])
CN1CC[C@]23CCCC[C@H]2[C@H]1Cc1ccc(O)cc13 [LEVORPHANOL]	1.3 mg/kg	0.1 mg/kg	
COc1ccc2c(c1)C13CCCCC1C(C2)N(C)CC3 (stereo not drawn) [RACEMETHORPHAN]	6.78 mg/kg	0.64 mg/kg	
CN1CCC23CCCCC2C1Cc1ccc(OC(C)(C)C)cc13 (configuration not stated)	5.81 mg/kg	5 mg/kg	
COc1ccc2c3c1O[C@H]1[C@@H](O)C=C[C@H]4[C@@H](C2)N(C)CC[C@@]341 [CODEINE]	39 mg/kg	2.3 mg/kg	
CN1CCC23c4c5ccc(OC(C)(C)C)c4O[C@H]2[C@@H](O)C=CC3C1C5 (some centres not stated)		26.8 mg/kg	inactive
CN1CC[C@]23c4c5ccc(O)c4O[C@H]2[C@@H](O)C=C[C@H]3[C@H]1C5 [MORPHINE]	4.06 mg/kg	0.46 mg/kg	

From ChEMBL document CHEMBL1122181 (J Med Chem, 1982)
